# Laboratory results reported in publication PMC3994405 (Clinical cancer research : an official journal of the …, 2014).
# Where two headings read alike, the source gives them in different places.
# System: peptide-MHC reactive CD8 T cells in PBLs from healthy donors
# Format: cell-based, human
# Settings: PBLs after enrichment and 2-3 weeks culture
# In short: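 PBLs washed in PBS with 2% FBS and stained with 0.1ug of each PE-coupled peptide-MHC multimer, 1h at 4°C. Anti-PE microbeads were added for 15 min, then magnetic column capture. Enriched cells were expanded 2–3 weeks in X-vivo with 5% human serum, 100 U/ml IL-2, 15 ng/ml IL-15, autologous negative-fraction feeders and anti-CD3/CD28 beads. Cells were then analysed by two-colour combinatorial multimer staining on lymphocyte/single/live/CD8 gates.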
sequence,measurement,setting,value
KMALHGLPR,Healthy Donors: number of times a response was detected/number of investigated HLA matched individuals,HLA-A3 restriction,1/14
LPRYFNVTL,Healthy Donors: number of times a response was detected/number of investigated HLA matched individuals,HLA-B7 restriction,1/13
NLPAYSVARV,Healthy Donors: number of times a response was detected/number of investigated HLA matched individuals,HLA-A2 restriction,1/16
SLFSNLMPK,Healthy Donors: number of times a response was detected/number of investigated HLA matched individuals,HLA-A11 restriction,2/7A11
TVLGRKMTPK,Healthy Donors: number of times a response was detected/number of investigated HLA matched individuals,HLA-A3 restriction,1/14
VTLRKRWVK,Healthy Donors: number of times a response was detected/number of investigated HLA matched individuals,HLA-A11 restriction,1/7
